Screening results deposited in PubChem BioAssay by several laboratories.
IMP-1 inh = inhibitors of Pseudomonas aeruginosa IMP-1 metallo-beta-lactamase. inhibition, % at 5.6 µM. purified IMP-1, nitrocefin hydrolysis, epi-absorbance fluorescence. hit rate 0.45% among 290,000;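 active means inhibition above the mean plus 3 SD of all compounds in the same screening run, cut at about 4.5% in these data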
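System: purified recombinant IMP-1 beta-lactamase. Medium: Zinc- and detergent-supplemented HEPES buffer, pH 7.1. Compound: one 5.6 µM dose […]. Schedule: 15 min preincubation plus 25 min reaction at 25 °C. Technique: Epi-absorbance fluorescence, 480 nm excitation, 530 nm emission.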
MEKK2wt PB1 HTS = raises or lowers MEK5 binding to wildtype human MEKK2 PB1 domain; Q9Y2U5; bead flow cytometry, Alexa488-MEK5 binding to MEKK2 WT; actives lie on both sides; binding response (% of control), % at 10 µM; hit rate 1.1% among 290,000; AID 1531; in the data active means binding response below about 67% or above about 130%
VIM-2 inhibitor = inhibitors of Pseudomonas aeruginosa VIM-2 metallo-beta-lactamase; purified VIM-2, nitrocefin hydrolysis, epi-absorbance fluorescence; hit rate 0.89% among 290,000; inhibition, % at 5.6 µM; AID 1527;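 active means inhibition above the mean of all tested compounds plus 3 SD, cutoff set per screening run, cut at about 7.5% in these data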;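 further: red hydrolysis product quenches plate fluorescence so inhibitors raise well fluorescence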
MEKK3 PB1 HTS = MEKK3-MEK5 PB1 interaction, increase or decrease | binding response (% of control), % at 10 µM | bead-based flow cytometry, Alexa488-MEK5 binding to MEKK3; actives lie on both sides; 0 = blocked by unlabeled MEK5, 100 = vehicle | hit rate 1.4% among 290,000 | Q99759;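 active means binding response more than 3 SD above or below the average of its plate-row segment, actives on both sides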;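 further: Alexa488 bead fluorescence after subtracting the streptavidin-only scavenger bead signal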
Target sequence (Q99759 whole entry, looked up): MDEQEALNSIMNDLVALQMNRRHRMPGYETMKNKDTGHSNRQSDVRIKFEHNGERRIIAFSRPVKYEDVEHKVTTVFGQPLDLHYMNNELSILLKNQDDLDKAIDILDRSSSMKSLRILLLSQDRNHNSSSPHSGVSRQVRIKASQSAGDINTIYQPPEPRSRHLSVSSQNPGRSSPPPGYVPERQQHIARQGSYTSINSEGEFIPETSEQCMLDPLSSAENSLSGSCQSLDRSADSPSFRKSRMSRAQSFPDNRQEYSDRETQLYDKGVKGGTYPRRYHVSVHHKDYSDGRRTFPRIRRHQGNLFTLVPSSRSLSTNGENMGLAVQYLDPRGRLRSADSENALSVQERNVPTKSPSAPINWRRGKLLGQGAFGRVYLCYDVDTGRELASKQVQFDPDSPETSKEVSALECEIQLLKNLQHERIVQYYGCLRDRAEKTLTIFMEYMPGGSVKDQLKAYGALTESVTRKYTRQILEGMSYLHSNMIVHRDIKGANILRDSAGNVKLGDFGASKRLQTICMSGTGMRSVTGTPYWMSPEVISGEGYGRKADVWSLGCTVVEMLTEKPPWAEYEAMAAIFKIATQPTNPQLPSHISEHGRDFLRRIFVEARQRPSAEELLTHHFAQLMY
MEKK2 mut-MEK5 = signal of MEK5 binding to mutant human MEKK2 PB1 domain | bead flow cytometry, Alexa488-MEK5 binding to MEKK2 mutant | percent response, % at 10 µM | hit rate 0.35% among 290,000 | AID 1530; in the data active means percent response above about 24%, passing the limit was not always enough
MEKK2wt confirm = raises or lowers MEK5 binding to wildtype human MEKK2, retest; shares compounds with MEKK3 PB1 HTS; bead flow cytometry, Alexa488-MEK5 binding to MEKK2 WT; actives lie on both sides; binding response (% of control), % at 10 µM; hit rate 2.4% among 5,900; AID 1892; in the data active means binding response below about 16% or above about 210%; inactive means in between
MEKK2mut-MEK5 = signal of MEK5 binding to mutant human MEKK2, retest; AID 1893; hit rate 2% among 5,900; bead flow cytometry, Alexa488-MEK5 binding to MEKK2 mutant; percent response, % at 10 µM; shares compounds with MEKK3 PB1 HTS; in the data active means percent response mostly above about 71%, no sharp cut-off; inactive means mostly below about 38%;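 further: higher means compound restores mutant binding toward wildtype level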
MEKK3 confirm = MEKK3-MEK5 PB1 inhibition, single concentration confirmation | bead flow cytometry, Alexa488-MEK5 binding to MEKK3; hits give low values | shares compounds with MEKK3 PB1 HTS | binding response (% of control), % at 10 µM | hit rate 1.8% among 5,900;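 active means binding response below 72% of control, or above a set upper limit, though filed actives all read lower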
Large screens that a line does not name were inactive (follow-up assays come after a bar, where shown); [ ] = another dose, or the depositor's remark. Compounds with a hit are over-represented: about 3.4% of the library has one in this group of screens.

CCOc1cc(/C=N/NC(=O)CSc2nnc(C)s2)ccc1OCc1ccccc1Cl	MEKK3 PB1 HTS 132 | MEKK2wt confirm inactive | MEKK2mut-MEK5 inactive | MEKK3 confirm inactive
Cc1ccc(C)c(NC(=O)C(=O)NCCc2c[nH]c3ccccc23)c1	MEKK2wt PB1 HTS 35.0[inhibitor], MEKK3 PB1 HTS 34.0[inhibitor] | MEKK2wt confirm inactive | MEKK2mut-MEK5 inactive | MEKK3 confirm inactive
Cn1c(=O)c(NC2CCCCC2)c2c3c(cccc31)C(=O)c1ccccc1-2	IMP-1 inh 5.9, MEKK2wt PB1 HTS 37[inhibitor] | MEKK2wt confirm inactive | MEKK2mut-MEK5 inactive | MEKK3 confirm inactive
COc1ccccc1NC(=O)Cn1c(=O)n(C)c(=O)c2sc3c(c21)COC(C)(C)C3	none
Cc1ccc(CSCC(=O)N2CCN(c3ccccc3)CC2)cc1	MEKK3 PB1 HTS 131 | MEKK2wt confirm inactive | MEKK2mut-MEK5 inactive | MEKK3 confirm inactive
CCCc1cc(=O)[nH]c(SCc2cc(C(=O)OC)c(C)o2)n1	MEKK2wt PB1 HTS 3.0[inhibitor], MEKK3 PB1 HTS 2.0[inhibitor] | MEKK2wt confirm inactive | MEKK2mut-MEK5 inactive | MEKK3 confirm inactive
S=C(NCCc1ccccc1)Nc1ccc(Cl)cc1	none
O=c1c2ccccc2nc(/C=C/c2c[nH]c3ccccc23)n1-c1ccc([N+](=O)[O-])cc1	MEKK3 PB1 HTS 75[inhibitor] | MEKK2wt confirm inactive | MEKK2mut-MEK5 inactive | MEKK3 confirm inactive
C=C1CCC[C@]2(C)C[C@H]3OC(=O)C(CNC(C)CCCC(C)C)[C@H]3CC12 (some centres not stated)	MEKK2wt PB1 HTS 138.0 | MEKK2wt confirm inactive | MEKK2mut-MEK5 inactive | MEKK3 confirm inactive
O=C(NNS(=O)(=O)c1ccccc1)c1ccc(S(=O)(=O)N2CCCCC2)cc1	none
CCCCN1C(=O)CC(C(=O)O)C1c1ccc(OC)cc1 (configuration not stated)	none
CC1(C)CC(N=Cc2c(O)n(Cc3ccc4c(c3)OCO4)c(=O)c3ccccc23)CC(C)(C)N1	MEKK2wt PB1 HTS 149.0 | MEKK2wt confirm inactive | MEKK2mut-MEK5 inactive | MEKK3 confirm inactive
CCCCN(C(C)=O)c1c(N)n(CCC)c(=O)n(CC(=O)Nc2cc(Cl)cc(Cl)c2)c1=O	none
Cc1cc(C)c2sc(N(CCCN(C)C)C(=O)CN3C(=O)c4ccccc4C3=O)nc2c1	MEKK2wt PB1 HTS 321.0, MEKK3 PB1 HTS 70.0[inhibitor], MEKK2 mut-MEK5 82.0 | MEKK2wt confirm inactive | MEKK2mut-MEK5 inactive | MEKK3 confirm inactive
Cn1c2ccccc2c2nnc(SCc3nnc(-c4ccccc4)o3)nc21	none
Nc1ccccc1C(=O)N/N=C1/C2CN3CCN(C2)CC1(Cc1ccccc1)C3	none
O=C(O)CC/C(=N/Nc1ccc([N+](=O)[O-])cc1)C(=O)O	MEKK3 PB1 HTS 75.0[inhibitor] | MEKK2wt confirm inactive | MEKK2mut-MEK5 inactive | MEKK3 confirm inactive
Cc1cc(OCCCCN2C(=O)NC(C)(C)C2=O)ccc1[N+](=O)[O-]	none
O=C(/C=C\c1cn(-c2ccccc2)nc1-c1ccccc1)Nc1nccs1	MEKK3 PB1 HTS 140 | MEKK2wt confirm inactive | MEKK2mut-MEK5 inactive | MEKK3 confirm inactive
CCC(=O)Nc1cccc(C2=NOC3(C2)C[C@H](C(N)=O)N(C(=O)CC#N)C3)c1 (some centres not stated)	MEKK3 PB1 HTS 78.0[inhibitor] (no result: IMP-1 inh, VIM-2 inhibitor) | MEKK2wt confirm inactive | MEKK2mut-MEK5 inactive | MEKK3 confirm inactive
COc1cc(C(=S)N2CCOCC2)cc(OC)c1O	MEKK3 PB1 HTS 42[inhibitor] | MEKK2wt confirm inactive | MEKK2mut-MEK5 inactive | MEKK3 confirm inactive
CCOC(=O)NC(=O)CSc1nnnn1-c1ccc(C)cc1	MEKK2wt PB1 HTS 2.0[inhibitor], MEKK3 PB1 HTS 2.0[inhibitor] | MEKK2wt confirm inactive | MEKK2mut-MEK5 inactive | MEKK3 confirm inactive
CCCNC(=O)NC(=O)COc1ccc2oc3ccccc3c2c1	none
Cc1ccc(CCNC(=O)C2CCC(=O)N2Cc2cccnc2)cc1 (configuration not stated)	none
Cc1cc(-c2ccccc2)n(-c2ccc(C(=O)NC(C)C)cc2)n1	none
O=C(CNC1C(=O)Nc2ccccc21)Sc1ccccc1 (configuration not stated)	MEKK2wt PB1 HTS 3.0[inhibitor], MEKK3 PB1 HTS 2.0[inhibitor] | MEKK2wt confirm inactive | MEKK2mut-MEK5 inactive | MEKK3 confirm inactive
CCN1CCN(c2ccc(NC(=O)c3cccc(OCc4ccccc4)c3)cc2)CC1	MEKK2wt PB1 HTS 171 | MEKK2wt confirm inactive | MEKK2mut-MEK5 inactive | MEKK3 confirm inactive
COc1ccc(Nc2sc(C(=O)c3ccc(Cl)cc3)c(N)c2C(=O)Nc2ccccc2OC)cc1	none
CCCCCC(=O)Nc1cccc(C2=NOC3(C2)C[C@H](C(N)=O)N(C(=O)COc2ccc(Cl)cc2)C3)c1 (some centres not stated)	MEKK2wt PB1 HTS 6.0[inhibitor], MEKK3 PB1 HTS 3.0[inhibitor] (no result: IMP-1 inh, VIM-2 inhibitor) | MEKK2wt confirm inactive | MEKK2mut-MEK5 inactive | MEKK3 confirm inactive
CC1CCN(S(=O)(=O)c2ccc3c(c2)c(=O)c(C(=O)NCc2ccccc2Cl)cn3C)CC1	none
COc1ccc(NC(=O)C2CCCN(S(=O)(=O)c3cccs3)C2)cc1OC (configuration not stated)	none
Cc1ccc(NC(=S)NCCc2c[nH]c3ccccc23)cc1	none
CCCCCCCCCCCCCCCCn1cc[n+](CC(C)=O)c1	MEKK2wt PB1 HTS 220.0, MEKK2 mut-MEK5 89.0 | MEKK2wt confirm inactive | MEKK2mut-MEK5 inactive | MEKK3 confirm inactive
CNC(=O)C(=O)N/N=C/c1cccnc1	none
CCOc1cccc(C(=O)NC(=S)Nc2ccccc2)c1	none
CN(C)c1ccc(/C=C/C=C2/SC(=S)N(c3ccccc3)C2=O)cc1	MEKK3 PB1 HTS 0.0[inhibitor] (no result: MEKK2wt PB1 HTS, MEKK2 mut-MEK5) | MEKK2wt confirm inactive | MEKK2mut-MEK5 inactive | MEKK3 confirm 69.0
COc1ccc(C2=NN(C(=O)CSc3ncccn3)C(c3ccc(C)cc3)C2)cc1 (configuration not stated)	none
O=C(c1ccccc1)c1ncc(C(F)(F)F)cc1Cl	none
COCCN1CCn2c(nc3cc(NC(=O)c4cccs4)ccc32)C1	none
C=CCn1c(SCCN2CCCC2)nc2c([nH]c3ccccc32)c1=O	VIM-2 inhibitor 10, MEKK3 PB1 HTS 50[inhibitor] | MEKK2wt confirm inactive | MEKK2mut-MEK5 inactive | MEKK3 confirm inactive
Cc1ccc(-n2nnnc2SCC(=O)N2CCCCC2)cc1	none
COc1ccc(-c2c(N)n[nH]c2C)cc1OC	none
CCOC(=O)CCSc1nc(C)c2cc(OC)ccc2n1	MEKK3 PB1 HTS 72[inhibitor] | MEKK2wt confirm inactive | MEKK2mut-MEK5 inactive | MEKK3 confirm inactive
